# Published values pooled from the literature.
# Lines come from different studies, so protocols differ.
# RPS6KA6: Ribosomal protein S6 kinase alpha-6 (RPS6KA6, Homo sapiens, UniProt Q9UK32)
# RPS6KA6 N-terminal kinase domain: Ribosomal protein S6 kinase alpha-6, N-terminal kinase domain (RPS6KA6, Homo sapiens, UniProt Q9UK32)
# RPS6KA6 C-terminal kinase domain: Ribosomal protein S6 kinase alpha-6, C-terminal kinase domain (RPS6KA6, Homo sapiens, UniProt Q9UK32)
Structure (SMILES),target,assay,conditions,endpoint,value
O=C1Nc2ccc(Cl)cc2C1=Cc1cc(Cl)c(O)c(Cl)c1,RPS6KA6,cell-free assay,0.5 µM,remaining signal,78.5%
C[C@H](NC(=O)c1cnc2n1[C@](C)(Cc1ccc(C#N)cc1)C(=O)N2c1cc(Cl)c(F)c(Cl)c1)C(=O)NC1(c2ccccn2)CC1,RPS6KA6 N-terminal kinase domain,"cell-free assay, competition with immobilised ligand",1 µM,remaining binding,91%
N#CCCc1ccc2c(c1)-c1[nH]c3ccc([N+](=O)[O-])cc3c1CC(=O)N2,RPS6KA6,cell-free assay,0.5 µM,remaining signal,13.4%
Cc1cc(NC(=O)c2cccc3cc(-c4cccc5[nH]nc(N)c45)ccc23)ccc1F,RPS6KA6,"enzyme activity, inhibitor",0.1 µM,activity vs control,94%
CCCS(=O)(=O)Nc1ccc(F)c(C(=O)c2c[nH]c3ncc(-c4ccc(Cl)cc4)cc23)c1F,RPS6KA6,"enzyme activity, inhibitor",1 µM,inhibition,< 10%
CN(CCCC(F)(F)F)c1nccc(-c2cnn3ncccc23)n1,RPS6KA6 N-terminal kinase domain,"binding, competition with immobilised ligand",1 µM,remaining binding,100%
CO[C@@H](C)c1c(Nc2ccc([C@@H](N(C)C(=O)C3CCS(=O)(=O)CC3)C(F)(F)F)cc2)cnc2cc(Cl)nn12,RPS6KA6 C-terminal kinase domain,"cell-free assay, competition with immobilised ligand",1 µM,remaining binding,98%
CC1(C)NC(=O)c2[nH]c3c(Cl)c(Cl)ccc3c2C1C#N (centres unmarked),RPS6KA6,"thermal stability, DSF",10 µM,ΔTm,2.2 °C
Cn1cc(Cl)c2c(Oc3c(F)cc(Nc4cc(Cl)nc(N)n4)cc3F)ccnc21,RPS6KA6 C-terminal kinase domain,"cell-free assay, competition with immobilised ligand",0.1 µM,remaining binding,100%
CCOc1cc(-c2nncn2C)ccc1Nc1ncc2cc(C)nc(NCC(C)(C)C)c2n1,RPS6KA6,"enzyme activity, inhibitor, FRET",1 µM,inhibition,24%
C[C@@H]1CCN(c2nccc(-c3cnn4ncccc34)n2)C1,RPS6KA6 C-terminal kinase domain,"binding, competition with immobilised ligand",1 µM,remaining binding,66%
Cn1c2c(c3ccc(Cl)c(Cl)c31)C(C#N)C1(CCOCC1)NC2=O (centres unmarked),RPS6KA6,"thermal stability, DSF",10 µM,ΔTm,0.1 °C
Cc1cnc(NC2CCOCC2)nc1-n1cnc(C(=O)NC(CN)c2cc(F)cc(Cl)c2)c1 (centres unmarked),RPS6KA6,"enzyme activity, inhibitor, radiometric",1 µM,remaining activity,17%
O=C(N[C@H]1CCCCC/C=C\C2C[C@@]2(C(=O)O)NC(=O)[C@@H]2C[C@@H](Oc3ccncc3)CN2C1=O)OC1CCCC1 (some centres unmarked),RPS6KA6 N-terminal kinase domain,"binding, competition with immobilised ligand",1 µM,remaining binding,60%
c1cnn2ncc(-c3ccnc(N4CCC45COC5)n3)c2c1,RPS6KA6 C-terminal kinase domain,"binding, competition with immobilised ligand",1 µM,remaining binding,66%
CN(C)c1ncnc(-c2ccc3nc(Nc4cc(CN5CCN(C(=O)CC(F)(F)F)CC5)ccn4)[nH]c3c2)c1Cl,RPS6KA6 C-terminal kinase domain,"cell-free assay, competition with immobilised ligand",1 µM,remaining binding,81%
N[C@H]1CCN(c2nccc(-c3cnn4ncccc34)n2)C1,RPS6KA6 N-terminal kinase domain,"binding, competition with immobilised ligand",1 µM,remaining binding,100%
Cc1nccc(COC(=O)N2C[C@@H]3[C@@H](CNC(=O)c4ccc5[nH]nnc5c4)[C@@H]3C2)n1,RPS6KA6 N-terminal kinase domain,"cell-free assay, competition with immobilised ligand",1 µM,remaining binding,100%
CC/C(=N\NC(=O)C(C)Nc1ccccc1)c1ccc(O)c(C)c1O (centres unmarked),RPS6KA6,"enzyme activity, inhibitor",0.1 µM,inhibition,28.6%
Cc1nc(C2CCN(C(=O)c3ccc(OC(F)(F)F)cc3N)CC2)c2ncc(N3CCN(C)CC3)cc2n1,RPS6KA6 C-terminal kinase domain,"cell-free assay, competition with immobilised ligand",1 µM,remaining binding,100%
Cn1c2c(Cl)c(Cl)ccc2c2cn[nH]c(=O)c21,RPS6KA6,"thermal stability, DSF",10 µM,ΔTm,2 °C
CC(C)(C)c1nc2c(s1)c1nc(N)ncc1c1ccc(NS(=O)(=O)c3c(F)cccc3F)c(F)c12,RPS6KA6,"enzyme activity, inhibitor, radiometric",1 µM,remaining activity,97%
COc1ccc2cc(OCC3(C(=O)O)CN(C(=O)c4ccc(F)cc4)C3)ccc2c1,RPS6KA6 N-terminal kinase domain,"cell-free assay, competition with immobilised ligand",1 µM,remaining binding,77%
Cn1c2c(Cl)c(Cl)ccc2c2cc(N)[nH]c(=O)c21,RPS6KA6,"thermal stability, DSF",10 µM,ΔTm,3.3 °C
Nc1ncnc2occ(-c3ccc(NC(=O)Nc4cc(C(F)(F)F)ccc4F)cc3)c12,RPS6KA6 C-terminal kinase domain,"cell-free assay, inhibitor",20 µM,remaining signal,18%
Cc1ccc(C(=O)Nc2ccc(CN3CCN(C)CC3)c(C(F)(F)F)c2)cc1C#Cc1cnc2cccnn12,RPS6KA6,"enzyme activity, inhibitor",23.5 nM,activity vs control,84%
F[C@@H]1CCN(c2nccc(-c3cnn4ncccc34)n2)C1,RPS6KA6 N-terminal kinase domain,"binding, competition with immobilised ligand",1 µM,remaining binding,82%
COc1cc2ncnc(Nc3ccc(Oc4ccccc4)cc3C)c2cc1OC,RPS6KA6,"enzyme activity, inhibitor",1 µM,inhibition,7%
CN1CC(Oc2cnc(C#N)cc2-c2ccn3nc(NC(=O)C4CC4)cc3c2)C1,RPS6KA6,"enzyme activity, inhibitor",1 µM,inhibition,-4%
C[S+]([O-])c1ccc(-c2nc(-c3ccncc3)c(-c3ccc(F)cc3)[nH]2)cc1 (centres unmarked),RPS6KA6,cell-free assay,0.5 µM,remaining signal,110%
CNC(=O)c1cc(Oc2ccc(NC(=O)Nc3ccc(Cl)c(C(F)(F)F)c3)cc2)ccn1,RPS6KA6,"enzyme activity, inhibitor",10 µM,inhibition,-16%
Cc1ccc(Nc2nccc(N(C)c3ccc4c(C)n(C)nc4c3)n2)cc1S(N)(=O)=O,RPS6KA6,"enzyme activity, inhibitor",0.5 µM,remaining activity,96.8%
O=C(Nc1cnn(-c2csc(C(=O)NC3COC3)c2)c1)Nc1c(F)cccc1Cl,RPS6KA6,"enzyme activity, inhibitor",5 µM,remaining activity,92.2%
N#CC1c2c([nH]c3c(Cl)c(Cl)ccc23)C(=O)NC12CCCCC2 (racemic),RPS6KA6,"thermal stability, DSF",10 µM,ΔTm,1.6 °C
CS(=O)(=O)CCNCc1ccc(-c2ccc3ncnc(Nc4ccc(OCc5cccc(F)c5)c(Cl)c4)c3c2)o1,RPS6KA6,cell-free assay,0.5 µM,remaining signal,108%
